Assay [1] has as its system A549. Nature of the assay: Inhibition of tumorsphere formation in human A549 cells assessed as reduction in side population ratio at 0.25 to 1 uM by PI/Hoechst 33342 staining based flow cytometry. The class given is functional, cell-based. Background: In flow cytometry, cells or beads pass a laser one at a time.
The species entered for assay [2] is Homo sapiens. Briefly: Inhibition of human Ros V2262A mutant (1883 to end residues) at 1 uM using KKKSPGEYVNIEFG as substrate measured after 40 mins in presence of [gamma33P]ATP by scintillation counting method relative to control. A digest of the protocol: (§1)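 Percent inhibition of kinase activity at a single compound concentration, measured by the outsourced Eurofins KinaseProfiler panel. Values are the mean of two independent experiments.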

The subject of assay [3] is A549. Briefly: Induction of apoptosis in human A549 cells assessed as early apoptotic cells at 1 uM after 48 hrs by AnnexinV-FITC/PI staining-based flow cytometric analysis (reference value: 2.91%). Type of assay: functional.
Assay [4] concerns the target Ephrin type-B receptor 4 (Homo sapiens) (UniProt P54760). Nature of the assay: Inhibition of recombinant human EphB4 (561 to end residues) at 1 uM using poly(Glu, Tyr) 4:1 as substrate measured after 40 mins in presence of [gamma33P]ATP by scintillation counting method relative to control.
The species entered for assay [5] is Homo sapiens. Briefly: Inhibition of recombinant human Mer H628Q/R794A mutant (557 to 882 residues) at 1 uM using GGMEDIYFEFMGGKKK as substrate measured after 40 mins in presence of [gamma33P]ATP by scintillation counting method relative to control.
The target of assay [6] is Fibroblast growth factor receptor 3 (Homo sapiens) (UniProt P22607). Nature of the assay: Inhibition of recombinant human FGFR3 (447 to 761 residues) at 1 uM using poly(Glu, Tyr) 4:1 as substrate measured after 40 mins in presence of [gamma33P]ATP by scintillation counting method relative to control.
Assay [7] concerns the target Serine/threonine-protein kinase VRK1 (Homo sapiens) (UniProt Q99986). Briefly: Inhibition of human VRK1 at 1 uM by radiometric method relative to control.
The target in assay [8] is Ephrin type-B receptor 3 (Homo sapiens) (UniProt P54753). Briefly: Inhibition of recombinant human EphB3 (599 to 920 residues) at 1 uM using poly(Glu, Tyr) 4:1 as substrate measured after 40 mins in presence of [gamma33P]ATP by scintillation counting method relative to control. A digest of the protocol: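 Single-point inhibition at 1 µM was measured in the Eurofins KinaseProfiler panel. Values are the mean of two independent experiments.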

Assay [9] has as its target Transient receptor potential cation channel subfamily M member 7 (Homo sapiens) (UniProt Q96QT4). Briefly: Inhibition of recombinant human CHAK1 (1180 to end residues) at 1 uM using myelin basic protein as substrate measured after 40 mins in presence of [gamma33P]ATP by scintillation counting method relative to control.
Assay [10] has as its target Dual specificity mitogen-activated protein kinase kinase 2 (Homo sapiens) (UniProt P36507). Nature of the assay: Inhibition of recombinant full-length human MEK2 at 1 uM using unactive […] as substrate measured after 40 mins in presence of [gamma33P]ATP by scintillation counting method relative to control.
For assay [11], the target named is Serine/threonine-protein kinase ULK1 (Homo sapiens) (UniProt O75385). Nature of the assay: Inhibition of human ULK1 (1 to 314 residues) at 1 uM using casein as substrate measured after 40 mins in presence of [gamma33P]ATP by scintillation counting method relative to control.
Assay [12] addresses PI3-kinase p110-alpha/p85-alpha (Homo sapiens) (UniProt P27986+P42336). Nature of the assay: Inhibition of recombinant full-length human PI3K p110alpha/p85alpha at 1 uM using phosphatidylinositol-4, 5-bisphosphate as substrate measured after 40 mins by fluorescence assay relative to control. The class given is protein-complex assay.
The subject of assay [13] is NCI-H1299. Nature of the assay: Induction of apoptosis in human H1299 cells assessed as late apoptotic cells at 0.25 uM after 48 hrs by AnnexinV-FITC/PI staining-based flow cytometric analysis (reference value: 1.77%). Type of assay: functional.
The target of assay [14] is Cyclin-dependent kinase-like 1 (Homo sapiens) (UniProt Q00532). Briefly: Inhibition of recombinant human CDKL1 (1 to 303 residues) at 1 uM using RRRFRPASPLRGP as substrate measured after 120 mins in presence of [gamma33P]ATP by scintillation counting method relative to control.
Cyclin-dependent kinase-like 1 (Homo sapiens), sequence (Q00532 whole entry, the tested form may be a part): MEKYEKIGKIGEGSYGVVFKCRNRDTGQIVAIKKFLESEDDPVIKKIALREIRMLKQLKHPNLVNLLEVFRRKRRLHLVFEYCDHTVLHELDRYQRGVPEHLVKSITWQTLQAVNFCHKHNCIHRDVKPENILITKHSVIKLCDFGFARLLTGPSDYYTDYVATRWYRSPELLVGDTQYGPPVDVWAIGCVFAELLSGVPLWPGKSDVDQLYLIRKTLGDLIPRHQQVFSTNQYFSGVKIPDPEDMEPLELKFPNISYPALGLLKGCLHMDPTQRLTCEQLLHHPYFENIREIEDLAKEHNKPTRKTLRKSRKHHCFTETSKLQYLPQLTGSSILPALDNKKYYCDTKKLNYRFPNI
Assay [15] concerns the target Platelet-derived growth factor receptor beta (Homo sapiens) (UniProt P09619). Briefly: Inhibition of recombinant human PDGFRbeta (557 to end residues) at 1 uM using poly[Glu:Tyr] (4:1) as substrate measured after 40 mins in presence of [gamma33P]ATP by scintillation counting method relative to control.
Assay [16] has as its system NCI-H1299. Nature of the assay: Antitumour activity against human H1299 cells xenografted in Balb/c mouse assessed as effect on cyclin T1 level at 20 to 80 mg/kg, po administered for 3 weeks by immunohistochemistry. For orientation: In xenograft studies the graft and the host belong to different species.
Assay [17] has as its target Epidermal growth factor receptor (Homo sapiens) (UniProt P00533). Briefly: Inhibition of recombinant human EGFR (696 to end residues) at 1 uM using poly (Glu,Tyr) 4:1 as substrate incubated for 40 mins in presence of [gamma-33P]ATP at Km concentration by radiometric assay relative to control.
Assay [18] concerns the target TRAF2 and NCK-interacting protein kinase (Homo sapiens) (UniProt Q9UKE5). Briefly: Inhibition of human TNIK (1 to 367 residues) at 1 uM using RLGRDKYKTLRQIRQ as substrate measured after 40 mins in presence of [gamma33P]ATP by scintillation counting method relative to control. A digest of the protocol: as §1
In assay [19] the target is Homeodomain-interacting protein kinase 4 (Homo sapiens) (UniProt Q8NE63). Nature of the assay: Inhibition of recombinant full-length human HIPK4 at 1 uM using RRRFRPASPLRGPPK as substrate measured after 40 mins in presence of [gamma33P]ATP by scintillation counting method relative to control.
Assay [20] concerns the target Serine/threonine-protein kinase Nek6 (Homo sapiens) (UniProt Q9HC98). Briefly: Inhibition of recombinant human NEK6 (2 to end residues) at 1 uM using FLAKSFGSPNRAY as substrate measured after 40 mins in presence of [gamma33P]ATP by scintillation counting method relative to control.
Assay [21] addresses cGMP-dependent protein kinase 1 (Homo sapiens) (UniProt Q13976). Briefly: Inhibition of recombinant full-length human PKG1beta at 1 uM using RRRLSFAEPG as substrate measured after 40 mins in presence of [gamma33P]ATP by scintillation counting method relative to control.
In assay [22] the test system is Serine/threonine-protein kinase D1 (Homo sapiens), Q15139 [UNDEFINED MUTATION]. Nature of the assay: Inhibition of recombinant full-length human PKCmu R135A mutant at 1 uM using KKLNRTLSVA as substrate measured after 40 mins in presence of [gamma33P]ATP by scintillation counting method relative to control.
Assay [23] concerns the target Serine/threonine-protein kinase Nek7 (Homo sapiens) (UniProt Q8TDX7). Briefly: Inhibition of recombinant human NEK7 (2 to end residues) at 1 uM using FLAKSFGSPNRAY as substrate measured after 40 mins in presence of [gamma33P]ATP by scintillation counting method relative to control.

Activity calls are given as the source filed them. No cut-off for these calls is given here.

As usually defined, the inhibition is the relative decrease from the control value, in per cent.

Transient receptor potential cation channel subfamily M member 7 (Homo sapiens), sequence (Q96QT4 whole entry): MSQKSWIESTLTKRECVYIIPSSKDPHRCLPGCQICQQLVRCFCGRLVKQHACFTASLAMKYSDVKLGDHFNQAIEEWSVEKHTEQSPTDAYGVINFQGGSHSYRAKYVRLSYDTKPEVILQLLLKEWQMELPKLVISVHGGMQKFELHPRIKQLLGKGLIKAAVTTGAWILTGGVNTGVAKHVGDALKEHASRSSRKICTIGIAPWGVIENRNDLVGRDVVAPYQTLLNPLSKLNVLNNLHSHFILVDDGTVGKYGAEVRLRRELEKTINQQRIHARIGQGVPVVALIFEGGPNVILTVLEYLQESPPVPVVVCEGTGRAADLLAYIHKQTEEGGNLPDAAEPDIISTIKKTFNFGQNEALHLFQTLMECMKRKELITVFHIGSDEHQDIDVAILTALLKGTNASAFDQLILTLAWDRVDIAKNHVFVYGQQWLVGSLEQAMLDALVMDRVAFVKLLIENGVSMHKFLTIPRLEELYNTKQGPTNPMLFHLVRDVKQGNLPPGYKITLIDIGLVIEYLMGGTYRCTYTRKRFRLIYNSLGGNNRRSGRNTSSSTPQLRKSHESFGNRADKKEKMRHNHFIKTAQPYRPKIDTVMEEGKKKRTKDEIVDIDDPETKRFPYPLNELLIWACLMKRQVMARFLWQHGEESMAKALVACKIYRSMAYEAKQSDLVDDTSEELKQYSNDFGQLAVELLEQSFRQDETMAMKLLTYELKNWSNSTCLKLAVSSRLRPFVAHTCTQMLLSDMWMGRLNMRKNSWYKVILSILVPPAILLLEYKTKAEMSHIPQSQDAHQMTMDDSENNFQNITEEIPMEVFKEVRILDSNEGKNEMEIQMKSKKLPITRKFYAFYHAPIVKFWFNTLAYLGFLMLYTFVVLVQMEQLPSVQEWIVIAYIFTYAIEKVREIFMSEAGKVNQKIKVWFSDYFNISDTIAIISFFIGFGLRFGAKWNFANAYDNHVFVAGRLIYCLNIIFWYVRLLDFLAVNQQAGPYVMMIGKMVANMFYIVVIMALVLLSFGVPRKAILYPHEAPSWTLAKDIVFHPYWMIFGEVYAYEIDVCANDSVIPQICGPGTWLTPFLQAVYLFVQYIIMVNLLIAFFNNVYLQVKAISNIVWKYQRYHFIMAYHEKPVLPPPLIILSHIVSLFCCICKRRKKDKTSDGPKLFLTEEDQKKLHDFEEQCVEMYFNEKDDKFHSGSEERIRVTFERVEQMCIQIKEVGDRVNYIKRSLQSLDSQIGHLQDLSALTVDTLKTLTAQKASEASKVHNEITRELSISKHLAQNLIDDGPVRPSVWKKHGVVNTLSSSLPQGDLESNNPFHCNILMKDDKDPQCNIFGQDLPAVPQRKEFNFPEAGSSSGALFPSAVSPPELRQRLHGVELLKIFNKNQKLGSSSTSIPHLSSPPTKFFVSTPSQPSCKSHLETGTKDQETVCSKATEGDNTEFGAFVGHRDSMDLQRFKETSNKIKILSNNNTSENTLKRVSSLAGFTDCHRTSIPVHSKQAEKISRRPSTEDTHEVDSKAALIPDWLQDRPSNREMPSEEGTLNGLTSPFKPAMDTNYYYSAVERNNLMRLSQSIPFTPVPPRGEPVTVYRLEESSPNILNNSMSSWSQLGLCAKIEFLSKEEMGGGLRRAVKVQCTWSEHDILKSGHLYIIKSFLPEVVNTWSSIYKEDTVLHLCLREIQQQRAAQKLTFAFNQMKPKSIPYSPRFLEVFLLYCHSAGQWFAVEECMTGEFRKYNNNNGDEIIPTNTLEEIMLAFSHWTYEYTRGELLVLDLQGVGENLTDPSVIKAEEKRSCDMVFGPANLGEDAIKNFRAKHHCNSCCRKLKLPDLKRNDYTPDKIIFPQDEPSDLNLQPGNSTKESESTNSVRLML
Ephrin type-B receptor 4 (Homo sapiens), sequence (P54760 whole entry, the tested form may be a part): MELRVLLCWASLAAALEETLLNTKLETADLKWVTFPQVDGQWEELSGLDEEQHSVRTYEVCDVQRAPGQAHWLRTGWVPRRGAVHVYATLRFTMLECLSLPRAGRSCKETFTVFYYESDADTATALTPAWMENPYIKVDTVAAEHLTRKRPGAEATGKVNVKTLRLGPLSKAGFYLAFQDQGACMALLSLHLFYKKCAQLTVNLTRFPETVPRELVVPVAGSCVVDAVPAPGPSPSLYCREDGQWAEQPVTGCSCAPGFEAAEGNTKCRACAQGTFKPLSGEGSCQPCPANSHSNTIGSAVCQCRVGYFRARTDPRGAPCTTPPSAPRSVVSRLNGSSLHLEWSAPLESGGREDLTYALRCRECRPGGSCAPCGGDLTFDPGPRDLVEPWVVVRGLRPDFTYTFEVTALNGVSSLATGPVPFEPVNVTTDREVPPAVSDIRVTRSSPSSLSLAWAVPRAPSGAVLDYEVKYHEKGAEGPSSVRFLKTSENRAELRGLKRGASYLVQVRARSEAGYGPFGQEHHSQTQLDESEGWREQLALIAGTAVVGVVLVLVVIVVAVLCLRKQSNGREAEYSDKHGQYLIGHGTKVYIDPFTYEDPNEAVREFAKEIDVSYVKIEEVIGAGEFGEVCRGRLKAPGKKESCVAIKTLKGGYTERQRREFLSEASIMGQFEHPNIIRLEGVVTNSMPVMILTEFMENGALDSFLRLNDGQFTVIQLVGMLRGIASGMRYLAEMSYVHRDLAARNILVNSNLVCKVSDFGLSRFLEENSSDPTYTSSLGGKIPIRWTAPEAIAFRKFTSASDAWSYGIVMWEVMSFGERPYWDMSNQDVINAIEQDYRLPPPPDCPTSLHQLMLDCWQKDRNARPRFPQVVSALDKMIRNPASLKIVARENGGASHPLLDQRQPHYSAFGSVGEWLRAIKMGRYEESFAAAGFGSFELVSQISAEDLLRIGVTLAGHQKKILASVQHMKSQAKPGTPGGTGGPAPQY
cGMP-dependent protein kinase 1 (Homo sapiens), sequence (Q13976 whole entry): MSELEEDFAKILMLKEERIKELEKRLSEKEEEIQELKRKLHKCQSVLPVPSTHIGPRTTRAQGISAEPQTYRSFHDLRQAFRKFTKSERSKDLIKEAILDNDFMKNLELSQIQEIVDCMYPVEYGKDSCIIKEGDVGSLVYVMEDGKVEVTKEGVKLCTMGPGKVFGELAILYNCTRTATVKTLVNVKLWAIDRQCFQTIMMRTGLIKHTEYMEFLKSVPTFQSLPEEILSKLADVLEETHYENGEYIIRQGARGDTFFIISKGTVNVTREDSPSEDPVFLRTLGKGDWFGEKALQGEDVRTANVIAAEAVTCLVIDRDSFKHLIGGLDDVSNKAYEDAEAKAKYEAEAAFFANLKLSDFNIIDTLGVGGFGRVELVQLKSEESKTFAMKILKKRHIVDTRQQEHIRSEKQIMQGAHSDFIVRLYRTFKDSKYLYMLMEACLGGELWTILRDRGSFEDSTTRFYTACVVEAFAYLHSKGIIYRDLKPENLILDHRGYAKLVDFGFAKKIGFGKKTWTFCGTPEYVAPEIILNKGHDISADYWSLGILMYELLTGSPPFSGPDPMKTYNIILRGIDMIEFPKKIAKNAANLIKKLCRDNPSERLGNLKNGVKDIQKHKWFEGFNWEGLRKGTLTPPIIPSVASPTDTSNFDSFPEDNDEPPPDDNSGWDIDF
Platelet-derived growth factor receptor beta (Homo sapiens), sequence (P09619 whole entry): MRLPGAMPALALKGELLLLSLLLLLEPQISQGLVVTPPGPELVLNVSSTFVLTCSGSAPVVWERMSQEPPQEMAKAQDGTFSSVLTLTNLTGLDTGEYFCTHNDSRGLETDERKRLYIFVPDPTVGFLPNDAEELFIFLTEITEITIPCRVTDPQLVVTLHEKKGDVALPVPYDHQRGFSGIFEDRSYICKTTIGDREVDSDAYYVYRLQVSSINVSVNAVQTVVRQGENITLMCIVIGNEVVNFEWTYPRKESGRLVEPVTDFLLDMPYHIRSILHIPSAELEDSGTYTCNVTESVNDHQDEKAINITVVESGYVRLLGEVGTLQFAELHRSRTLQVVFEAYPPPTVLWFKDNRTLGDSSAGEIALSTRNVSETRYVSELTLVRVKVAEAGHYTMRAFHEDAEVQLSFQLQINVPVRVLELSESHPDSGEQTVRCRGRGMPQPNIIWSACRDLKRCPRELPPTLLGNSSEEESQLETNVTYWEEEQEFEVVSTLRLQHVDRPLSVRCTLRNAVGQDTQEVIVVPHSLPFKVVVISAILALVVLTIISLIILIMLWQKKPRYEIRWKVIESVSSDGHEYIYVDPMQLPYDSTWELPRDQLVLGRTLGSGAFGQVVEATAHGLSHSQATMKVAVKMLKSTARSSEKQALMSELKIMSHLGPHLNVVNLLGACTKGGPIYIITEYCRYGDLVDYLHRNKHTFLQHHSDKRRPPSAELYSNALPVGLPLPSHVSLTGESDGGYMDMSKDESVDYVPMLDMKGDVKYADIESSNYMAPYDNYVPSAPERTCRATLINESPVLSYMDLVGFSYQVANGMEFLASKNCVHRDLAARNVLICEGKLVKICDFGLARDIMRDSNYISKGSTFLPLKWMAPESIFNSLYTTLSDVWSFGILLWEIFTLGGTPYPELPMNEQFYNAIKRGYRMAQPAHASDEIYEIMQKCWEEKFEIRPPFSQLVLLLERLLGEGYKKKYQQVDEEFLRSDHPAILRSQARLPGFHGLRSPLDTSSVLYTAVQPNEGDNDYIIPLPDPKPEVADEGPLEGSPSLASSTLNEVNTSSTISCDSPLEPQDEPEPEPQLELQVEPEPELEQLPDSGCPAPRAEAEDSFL

Consider `CN(C)C(=O)c1cc2cnc(Nc3ccc(NC(=O)CCCCCCCN=C=S)cc3)nc2n1C1CCCC1`, for which the inhibition entry with A549 [1] was “Active”. For the same molecule, the inhibition is 0% in the assay filed under Homo sapiens [2]; -4% in assay [4]; 77% in the assay listed under Homo sapiens [5]; 28% in assay [6]; 0% in assay [7]; 12% in assay [8]. The inhibition in assay [9] was 16%; in [10], 8%; in assay [11] it was -3%; in [12], 8%; in [14], 17%; in assay [15], 2%. Moreover, the inhibition stood at 21% in assay [17]; 69% in assay [18]; 19% in [19]; 4% in assay [20]; 0% in assay [21]; 3% in assay [22]. The inhibition in [23] is -6%. The Activity is reported as 1.06% with A549 [3] and 2.24% in the assay with NCI-H1299 [13]. The result with NCI-H1299 [16] was inactive.

These data come from ChEMBL document CHEMBL4376814, “Novel cyclin-dependent kinase 9 (CDK9) inhibitor with suppression of cancer stemness activity against non-small-cell lung cancer” (Eur J Med Chem, 2019).
